Published values of several laboratories.
Lines come from different studies, so protocols differ.
Organism: Plasmodium falciparum
Observed: parasite growth

SMILES	test	test system	conditions	IC50
COc1cc(NC(C)CCCNC(=O)c2cccc(C(=O)NCCCC(C)Nc3cc(OC)cc4cccnc34)n2)c2ncccc2c1.Cl (centres unmarked)	–	D6	blood stage	2.2 µg/mL
CCN(CC)CCCC(C)Nc1ccnc2cc(Cl)ccc12 (centres unmarked)	–	NF54	blood stage	8 nM
CCCCCCCc1c(O)cc(CC=C(C)C)c(O)c1C=O	–	W2	72 h, drug-resistant strain, blood stage	2.7 µg/mL
C[C@@]12CCC[C@]3(C)C4=CC(=O)OCC4=C[C@@H](OC1=O)C23 (some centres unmarked)	–	W2	72 h, drug-resistant strain, blood stage	0.2 µg/mL
C=CCCCCCCCCCCCC(O)CC(O)CO (centres unmarked)	–	D6	blood stage	29.7 µg/mL
CCN(CC)CCCC(C)Nc1ccnc2cc(Cl)ccc12 (centres unmarked)	–	D6	72 h, blood stage	0.01 µg/mL
CO[C@H]1C[C@@H](C[C@H](C)[C@H]2CC(=O)[C@@H](C)/C=C(\C)[C@H](O)[C@H](OC)C(=O)[C@@H](C)C[C@@H](C)/C=C/C=C/C=C(\C)[C@H](OC)C[C@H]3CC[C@H](C)[C@](O)(O3)C(=O)C(=O)N3CCCC[C@@H]3C(=O)O2)CC[C@@H]1OCCO (racemic)	SYBR Green	–	blood stage	1250 nM
Cc1cc(NC(=O)Nc2ccc3c(c2)OC(F)(F)O3)cc(C(F)(F)F)n1	–	NF54	blood stage	290 nM
Clc1ccc2c(c1)nc(NCCNCc1ccccc1)n2Cc1ccccc1	–	NF54	blood stage	86 nM
NCCN(C(=O)c1ccc(Cl)cc1Cl)c1ccc(OCc2ccc(Cl)cc2)cc1	SYBR Green	–	blood stage	2810 nM
COC(=O)c1cccc(-c2nc3c(N4CCC(N5CCN(C)CC5)CC4)nccc3[nH]2)c1	–	NF54	blood stage	< 100 nM
Brc1ccc2c(c1)nc(C1CCNCC1)n2Cc1ccccc1	–	NF54	blood stage	28 nM
C#CCCCCCCCCC=CCC(O)CC(O)CO (centres unmarked)	–	W2	drug-resistant strain, blood stage	> 47.6 µg/mL
O=C(Nc1ccc(F)cc1C(=O)O)c1ccc(-c2ccccc2)cc1	–	NF54	48 h, blood stage	> 10000 nM
COC(=O)c1ccc2c(c1)nc(C1CCNCC1)n2Cc1ccccc1	–	NF54	blood stage	3830 nM
COC1=CC(c2ccc[nH]2)=NC1=Cc1ccc(CCCCCCCCCCCO)[nH]1	–	D6	blood stage	59 nM
O=C(O)c1cc(F)ccc1NC(=O)c1ccccc1-c1ccccc1	resazurin	NF54	48 h, gametocyte	674 nM
CC[C@@H](C)[C@H]1O[C@@H](c2c(O)c(-c3ccccc3)cn(O)c2=O)[C@H](C)C[C@@H]1C	–	W2	72 h, drug-resistant strain, blood stage	0.2 µg/mL
c1ccc(Cn2c(N3CCNCC3)nc3cc(-c4ccncc4)ccc32)cc1	–	NF54	blood stage	1660 nM
CCN(CC)CCCC(C)Nc1ccnc2cc(Cl)ccc12 (centres unmarked)	–	D6	blood stage	10 nM
C[C@H]1[C@@H](O)O[C@@H]2O[C@@]3(C)CC[C@H]4[C@H](C)CC[C@@H]1[C@@]24OO3	–	3D7	24 h, blood stage	25.2 nM

SMILES	test	test system	conditions	IC50
COc1cc(C)c(-c2ccc(O)c3c2C[C@@H](C)N[C@@H]3C)c2cccc(O)c12 (single isomer, unassigned)	SYBR Green	NF54	blood stage	38.4 nM
CCN(CC)CCCC(C)Nc1ccnc2cc(Cl)ccc12 (centres unmarked)	–	3D7	96 h, blood stage	3 nM
Cc1cccc(C(=O)O)c1NC(=O)c1ccc(-c2ccccc2)cc1	resazurin	NF54	48 h, gametocyte	1140 nM
O[C@@H](c1cc(C(F)(F)F)nc2c(C(F)(F)F)cccc12)[C@H]1CCCCN1	SYBR Green	–	blood stage	17 nM
COC1=CC(c2cccn2C)=NC1=Cc1ccc(CCCCCCCCCC(C)O)[nH]1 (centres unmarked)	–	D6	blood stage	2330 nM
CCN(CC)CCCC(C)Nc1ccnc2cc(Cl)ccc12 (centres unmarked)	ELISA	3D7	blood stage	7.4 nM
Cc1cccc(C(=O)O)c1NC(=O)c1ccccc1-c1ccccc1	resazurin	NF54	48 h, gametocyte	> 10000 nM
NC1CCN(c2nc3cc(Cl)ccc3n2Cc2ccccc2)CC1	–	NF54	blood stage	22 nM
O=C(Nc1c(F)cccc1C(=O)O)c1ccc(-c2ccccc2)cc1	–	NF54	48 h, blood stage	> 10000 nM
C#CCCCCCCCCCCCC(O)CC(O)CO (centres unmarked)	–	D6	blood stage	25.9 µg/mL
Oc1cccc(C(Nc2nccs2)c2ccc3cccnc3c2O)c1 (centres unmarked)	SYBR Green	–	blood stage	1200 nM
Clc1ccc2c(N3CCN(CCCN4CCN(c5ccnc6cc(Cl)ccc56)CC4)CC3)ccnc2c1	–	–	blood stage	25.8 nM
COc1nc2ccc(Br)cc2cc1[C@@H](c1ccccc1)[C@@](O)(CCN(C)C)c1cccc2ccccc12	SYBR Green	–	blood stage	1090 nM
O=C1C(O)=C([C@H]2CC[C@H](c3ccc(Cl)cc3)CC2)C(=O)c2ccccc21	–	3D7	24 h, blood stage	6.5 nM
Cc1onc(-c2ccccc2)c1-c1ccc(S(N)(=O)=O)cc1	SYBR Green	–	blood stage	> 100000 nM
Clc1ccc2c(nc(N3CCNCC3)n2Cc2ccccc2)c1-c1ccccc1	–	NF54	blood stage	3650 nM
Cc1ccc(C(=O)Nc2ccc(S(=O)(=O)O)c3cc(S(=O)(=O)O)cc(S(=O)(=O)O)c23)cc1NC(=O)c1cccc(NC(=O)Nc2cccc(C(=O)Nc3cc(C(=O)Nc4ccc(S(=O)(=O)O)c5cc(S(=O)(=O)O)cc(S(=O)(=O)O)c45)ccc3C)c2)c1	SYBR Green	–	blood stage	> 100000 nM
C[C@@H]1CC[C@H]2[C@@H](C)C(=O)O[C@@H]3O[C@@]4(C)CC[C@@H]1[C@]32OO4	–	D6	blood stage	0.0085 µg/mL
N=C(N)c1ccc(OCCCCCOc2ccc(C(=N)N)cc2)cc1	SYBR Green	–	blood stage	5.6 nM
NCCCNc1nc2cc(Br)ccc2n1Cc1ccccc1	–	NF54	blood stage	382 nM
